Columns and labels:
Type in all cases: functional
Mus musculus [1] = organism: Mus musculus; test: Number of survivors of the total treated mice with B-16 melanoma, at 60 days.
Outline: (§1)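 BDF1 mice were implanted ip with a homogenate from 0.05 g of B-16 melanoma and dosed ip on days 1-9. Cures are survivors over total at 60 days.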

Mus musculus [2] = organism: Mus musculus; test: Anticancer activity measured as the number of survivors of the total treated mice with P-388 leukemia at 30 days.
Outline: (§2)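 BDF1 or CDF1 mice given 10^6 ascitic P-388 leukemia cells ip, then treated ip on days 1, 5 and 9. Cures are survivors over total treated at 30 days.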

Mus musculus [3] = test: Percent increase in median life span of BDF1 mice with P-388 leukemia at dose 50 mg/kg administered intraperitoneally; settings: BDF1, P388, ip, route intraperitoneal
Mus musculus [4] = test: Percent increase in median life span of BDF1 mice with B-16 melanoma at dose 6 mg/kg administered intraperitoneally; settings: BDF1, B16, ip, route intraperitoneal
Outline: (§3)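 BDF1 mice were implanted ip with a homogenate from 0.05 g of B-16 melanoma. Ip dosing ran on days 1-9, starting 24 h after implant, in dose-response studies following NCI protocols. The read-out was percent increase in life span (ILS). T/C ≥125% was taken as significant.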

Mus musculus [5] = organism: Mus musculus; test: Cures is the number of survivors of the total treated mice (10) with B-16 melanoma, at 60 days.; outline: as §1
Mus musculus [6] = test: Percent increase in median life span of BDF1 mice with P-388 leukemia at dose 3.1 mg/kg administered intraperitoneally; settings: BDF1, P388, ip, route intraperitoneal
Mus musculus [7] = test: Percent increase in median life span of BDF1 mice with B-16 melanoma at dose 3.1 mg/kg administered intraperitoneally; settings: BDF1, B16, ip, route intraperitoneal; outline: as §3
Mus musculus [8] = organism: Mus musculus; test: Cures is the number of survivors of the total treated mice (6) with P-388 leukemia, at 30 days.; outline: as §2
Mus musculus [9] = test: Percent increase in median life span of BDF1 mice with B-16 melanoma at dose 1.5 mg/kg administered intraperitoneally; settings: BDF1, B16, ip, route intraperitoneal; outline: as §3
Mus musculus [10] = test: Percent increase in median life span of BDF1 mice with P-388 leukemia at dose 6.25 mg/kg administered intraperitoneally; settings: BDF1, P388, ip, route intraperitoneal
Mus musculus [11] = test: Percent increase in median life span of BDF1 mice with B-16 melanoma at dose 3 mg/kg administered intraperitoneally; settings: BDF1, B16, ip, route intraperitoneal; outline: as §3
Mus musculus [12] = test: Percent increase in median life span of BDF1 mice with P-388 leukemia at dose 100 mg/kg administered intraperitoneally; settings: BDF1, P388, ip, route intraperitoneal
Mus musculus [13] = test: Percent increase in median life span of BDF1 mice with B-16 melanoma at dose 50 mg/kg administered intraperitoneally; settings: BDF1, B16, ip, route intraperitoneal; outline: as §3
Mus musculus [14] = test: Percent increase in median life span of BDF1 mice with B-16 melanoma at dose 6.25 mg/kg administered intraperitoneally; settings: BDF1, B16, ip, route intraperitoneal; outline: as §3
Mus musculus [15] = test: Percent increase in median life span of BDF1 mice with P-388 leukemia at dose 12.5 mg/kg administered intraperitoneally; settings: BDF1, P388, ip, route intraperitoneal
Mus musculus [16] = organism: Mus musculus; test: Cures is the number of survivors of the total treated mice (6) with advanced L-1210 leukemia, at 30 days.
Outline: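 Advanced L-1210 leukemia, with ip treatment on days 5, 9 and 13 relative to tumor inoculation.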

Mus musculus [17] = organism: Mus musculus; test: Cures is the number of survivors of the total treated mice (8) with Colon 26, at 60 days.
Mus musculus [18] = test: Percent increase in median life span of BDF1 mice with Colon 26 at dose 3.1 mg/kg administered intraperitoneally; 1, 5, 9 days of ip treatment relative to tumor inoculation; settings: BDF1, Colon 26, ip, 216 h, route intraperitoneal
Mus musculus [19] = test: Percent increase in median life span of BDF1 mice with P-388 leukemia at dose 6.25 mg/kg administered intraperitoneally; 1, 5, 9 days of ip treatment relative to tumor inoculation; settings: BDF1, P388, ip, 216 h, route intraperitoneal
Outline: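 BDF1 or CDF1 mice given 10^6 ascitic leukemia cells ip, then dosed ip on days 1, 5 and 9. Read-out is percent increase in life span versus untreated controls. Cures were scored as survivors/total at 30 days; when cures reached 50% or more, the run was extended until a specific ILS could be calculated. T/C ≥125% counted as significant.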

Mus musculus [20] = test: Percent increase in median life span of BDF1 mice with advanced L-1210 leukemia at dose 6.2 mg/kg administered intraperitoneally; treatment day +2 iv; settings: L1210
Mus musculus [21] = test: Percent increase in median life span of BDF1 mice with advanced P-388 leukemia at dose 12.5 mg/kg administered intraperitoneally; 4, 8, 12 days of ip treatment relative to tumor inoculation; settings: P388, ip, 288 h, route intraperitoneal
Mus musculus [22] = test: Percent increase in median life span of BDF1 mice with madison lung 109 leukemia administered intraperitoneally
Mus musculus [23] = test: Percent increase in median life span of BDF1 mice with B-16 melanoma at dose 3 mg/kg administered intraperitoneally; 1-9 days of ip treatment relative to tumor inoculation; settings: BDF1, B16, ip, route intraperitoneal; outline: as §3
Mus musculus [24] = test: Percent tumor inhibition at non-lethal dose was determined in BDF1 mice with madison lung 109 leukemia; 1, 5, 9 days of sc treatment relative to tumor inoculation
Mus musculus [25] = test: Percent increase in median life span of BDF1 mice with P-388 leukemia administered intraperitoneally
Mus musculus [26] = organism: Mus musculus; test: Cures is the number of survivors of the total treated mice (12) with P-388 leukemia, at 30 days.; outline: as §2

## Cl.Cl.N=C(N/N=C/c1c2ccccc2c(/C=N/NC(=N)Nc2ccccc2)c2ccccc12)Nc1ccccc1
Mus musculus [1]
  Cures: 0
Mus musculus [2]
  Cures: 0
Mus musculus [3]
  ILS at 50 mg/kg: 67%
Mus musculus [4]
  ILS at 6 mg/kg: 50%

## Cl.Cl.Fc1cccc2c(/C=N/NC3=NCCN3)c3ccccc3c(/C=N/NC3=NCCN3)c12
Mus musculus [2]
  Cures: 0
Mus musculus [5]
  Cures: 1
Mus musculus [6]
  ILS at 3.1 mg/kg: 115%
Mus musculus [7]
  ILS at 3.1 mg/kg: 100%

## Cl.Cl.Clc1cccc2c(/C=N/NC3=NCCN3)c3ccccc3c(/C=N/NC3=NCCN3)c12
Mus musculus [8]
  Cures: 3
Mus musculus [5]
  Cures: 3
Mus musculus [9]
  ILS at 1.5 mg/kg: 153%
Mus musculus [10]
  ILS at 6.25 mg/kg: 186%

## C/N=C(\NC)N/N=C/c1c2ccccc2c(/C=N/N/C(=N/C)NC)c2ccccc12
Mus musculus [8]
  Cures: 1
Mus musculus [1]
  Cures: 0
Mus musculus [10]
  ILS at 6.25 mg/kg: 118%
Mus musculus [11]
  ILS at 3 mg/kg: 111%

## Cl.Cl.Fc1cccc2c(/C=N/NC3=NCCN3)c3c(F)cccc3c(/C=N/NC3=NCCN3)c12
Mus musculus [8]
  Cures: 1
Mus musculus [5]
  Cures: 5
Mus musculus [12]
  ILS at 100 mg/kg: 140%
Mus musculus [13]
  ILS at 50 mg/kg: 194%

## C(=N\NC1=NCCN1)/c1c2ccccc2c(/C=N/NC2=NCCN2)c2cc3ccccc3cc12.Cl.Cl
Mus musculus [2]
  Cures: 0
Mus musculus [5]
  Cures: 1
Mus musculus [14]
  ILS at 6.25 mg/kg: 136%
Mus musculus [15]
  ILS at 12.5 mg/kg: 91%

## Br.Br.CN(/N=C/c1c2ccccc2c(/C=N/N(C)C(=N)N)c2ccccc12)C(=N)N
Mus musculus [1]
  Cures: 0
Mus musculus [2]
  Cures: 0
Mus musculus [15]
  ILS at 12.5 mg/kg: 91%
Mus musculus [4]
  ILS at 6 mg/kg: 50%

## Cl.Cl.Clc1ccc2c(/C=N/NC3=NCCCN3)c3ccccc3c(/C=N/NC3=NCCCN3)c2c1
Mus musculus [16]
  Cures: 0
Mus musculus [17]
  Cures: 1
Mus musculus [5]
  Cures: 6
Mus musculus [18]
  ILS at 3.1 mg/kg: 175%
Mus musculus [19]
  ILS at 6.25 mg/kg: 127%
Mus musculus [20]
  ILS at 6.2 mg/kg: 28%
Mus musculus [21]
  ILS at 12.5 mg/kg: 80%
Mus musculus [22]
  ILS: <25%
Mus musculus [23]
  ILS at 3 mg/kg: 194%
Mus musculus [24]
  Inhibition: 16%

## CN(C)c1ccc(N/C(S)=N/N=C/c2c3ccccc3c(/C=N/N=C(/S)Nc3ccc(N(C)C)cc3)c3ccccc23)cc1
Mus musculus [25]
  ILS: 0%

## Cl.Cl.Fc1ccc2c(/C=N/NC3=NCCN3)c3ccccc3c(/C=N/NC3=NCCN3)c2c1
Mus musculus [26]
  Cures: 3
Mus musculus [5]
  Cures: 4
Mus musculus [10]
  ILS at 6.25 mg/kg: 123%
Mus musculus [7]
  ILS at 3.1 mg/kg: 183%

## CN(/N=C/c1c2ccccc2c(/C=N/N(C)C2=NCCN2)c2ccccc12)C1=NCCN1
Mus musculus [8]
  Cures: 1
Mus musculus [1]
  Cures: 0
Mus musculus [10]
  ILS at 6.25 mg/kg: 124%
Mus musculus [11]
  ILS at 3 mg/kg: 95%

## Cl.Cl.Fc1ccc2c(/C=N/NC3=NCCN3)c3cc(F)ccc3c(/C=N/NC3=NCCN3)c2c1
Mus musculus [8]
  Cures: 1
Mus musculus [5]
  Cures: 1
Mus musculus [6]
  ILS at 3.1 mg/kg: 135%
Mus musculus [7]
  ILS at 3.1 mg/kg: 111%

## CN(C)C(=N)N/N=C/c1c2ccccc2c(/C=N/N=C(\N)N(C)C)c2cc(Cl)ccc12.Cl.Cl
Mus musculus [1]
  Cures: 0
Mus musculus [2]
  Cures: 0
Mus musculus [15]
  ILS at 12.5 mg/kg: 82%
Mus musculus [4]
  ILS at 6 mg/kg: 39%

Source: ChEMBL document CHEMBL1122207, “Antitumor agents. 2. Bisguanylhydrazones of anthracene-9,10-dicarboxaldehydes” (1982)
